# Test results as given in ChEMBL document CHEMBL1123628, “Streptonigrin and lavendamycin partial structures. Probes for the minimum, potent pharmacophore of streptonigrin, lavendamycin, and synthetic quinoline-5,8-diones” (J Med Chem, 1987).
# Tested on: B16
# Experiment: Cytotoxic activity against mouse melanoma cell culture(B-16)
# Format: functional, cell-based
# Summary of the method: (§1)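 10^4 B16 or L-1210 (ATCC 219) cells were seeded per well in DMEM with 5% bovine serum and grown 48 h at 37 °C under 5% CO2. Agents from 10 mg/mL stocks in 95% ethanol or DMSO were added as 2× medium, then 48 h more. L-1210 cells were dispersed by pipetting; B16 were detached with 0.01% trypsin/0.1% EDTA for 5 min at 37 °C. Cells were counted by hemocytometer or Coulter counter, and the dose halving the count versus untreated controls was read from the count–concentration plot.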
row,Structure (SMILES),IC50 [µg/mL]
1,COC1=C(N)C(=O)c2nc(-c3ccccn3)ccc2C1=O,0.45
2,NC1=CC(=O)c2cccnc2C1=O,0.4
3,COC(=O)c1nc(C(C)=O)c2[nH]c3ccccc3c2c1C,> 25
4,NC1=CC(=O)c2ccc(-c3cc(C(=O)O)ccc3N)nc2C1=O,> 20
5,COC1=C(N)C(=O)c2ncccc2C1=O,1.2
6,COC(=O)c1nc(C(=O)OC)c(N)c(-c2ccc(OC)c(OC)c2O)c1C,> 20
7,COC(=O)c1[nH]c(C(=O)OC)c(C)c2c3ccccc3nc1-2,> 25

# Tested on: CCRF-CEM
# Experiment: Cytotoxic activity against human lymphoblastic leukemia cell culture (CCRF-CEM)
# Format: functional, cell-based
row,Structure (SMILES),IC50 [µg/mL]
1,COC1=C(N)C(=O)c2nc(-c3ccccn3)ccc2C1=O,0.5
2,NC1=CC(=O)c2cccnc2C1=O,0.3
3,NC1=CC(=O)c2ccc(-c3cc(C(=O)O)ccc3N)nc2C1=O,14.6
4,COC1=C(N)C(=O)c2ncccc2C1=O,0.2
5,COC(=O)c1[nH]c(C(=O)OC)c(C)c2c3ccccc3nc1-2,16.8

# Tested on: Candida albicans
# Experiment: Antimicrobial activity was determined against Candida albicans ATCC 10231
# Format: functional
# Summary of the method: (§2)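 MICs (µg/mL) were determined by agar dilution/streak against S. aureus ATCC 13709, E. coli ATCC 9637, S. gallinarum ATCC 9184, K. pneumoniae ATCC 10031, M. smegmatis ATCC 607, P. aeruginosa ATCC 27853 and C. albicans ATCC 10231.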
row,Structure (SMILES),MIC [µg/mL]
1,COC1=C(N)C(=O)c2nc(-c3ccccn3)ccc2C1=O,3.12
2,NC1=CC(=O)c2ccc(-c3cc(C(=O)O)ccc3N)nc2C1=O,> 50
3,COC1=C(N)C(=O)c2ncccc2C1=O,50
4,COC(=O)c1nc(C(=O)OC)c(N)c(-c2ccc(OC)c(OC)c2O)c1C,> 50

# Other lines, results leading:
row,MIC [µg/mL],Structure (SMILES)
1,50,NC1=CC(=O)c2cccnc2C1=O
2,> 50,COC(=O)c1nc(C(C)=O)c2[nH]c3ccccc3c2c1C
3,> 50,COC(=O)c1[nH]c(C(=O)OC)c(C)c2c3ccccc3nc1-2

# Tested on: Escherichia coli
# Experiment: Antimicrobial activity was determined against Escherichia coli ATCC 9637
# Format: functional
# Summary of the method: as §2
row,Structure (SMILES),MIC [µg/mL]
1,COC1=C(N)C(=O)c2nc(-c3ccccn3)ccc2C1=O,> 100
2,NC1=CC(=O)c2ccc(-c3cc(C(=O)O)ccc3N)nc2C1=O,> 50
3,COC1=C(N)C(=O)c2ncccc2C1=O,> 50
4,COC(=O)c1nc(C(=O)OC)c(N)c(-c2ccc(OC)c(OC)c2O)c1C,> 50

# Other lines, results leading:
row,MIC [µg/mL],Structure (SMILES)
1,50,NC1=CC(=O)c2cccnc2C1=O
2,> 50,COC(=O)c1nc(C(C)=O)c2[nH]c3ccccc3c2c1C
3,> 50,COC(=O)c1[nH]c(C(=O)OC)c(C)c2c3ccccc3nc1-2

# Tested on: Epidermoid carcinoma cell line
# Experiment: Cytotoxic activity against human epidermoid carcinoma of the nasopharynx (9KB)
# Format: functional, cell-based
# Summary of the method: (§3)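 P388 (9PS, NCI-supplied line) and 9KB IC50s (µg/mL) followed NCI cell culture protocols. Samples were run in duplicate, and growth was compared with untreated controls. IC50 was extrapolated from a least-squares fit of the dose–response curve.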
row,Structure (SMILES),IC50 [µg/mL]
1,COC1=C(N)C(=O)c2nc(-c3ccccn3)ccc2C1=O,0.33
2,NC1=CC(=O)c2cccnc2C1=O,0.74
3,NC1=CC(=O)c2ccc(-c3cc(C(=O)O)ccc3N)nc2C1=O,> 10
4,COC1=C(N)C(=O)c2ncccc2C1=O,1.9
5,COC(=O)c1nc(C(=O)OC)c(N)c(-c2ccc(OC)c(OC)c2O)c1C,> 10

# Tested on: L1210
# Experiment: Cytotoxic activity against mouse lymphoblastic leukemia cell culture (L-1210)
# Format: functional, cell-based
# Summary of the method: as §1
row,Structure (SMILES),IC50 [µg/mL]
1,COC1=C(N)C(=O)c2nc(-c3ccccn3)ccc2C1=O,0.3
2,COC(=O)c1nc(C(C)=O)c2[nH]c3ccccc3c2c1C,> 25
3,NC1=CC(=O)c2ccc(-c3cc(C(=O)O)ccc3N)nc2C1=O,> 20
4,COC1=C(N)C(=O)c2ncccc2C1=O,1
5,COC(=O)c1nc(C(=O)OC)c(N)c(-c2ccc(OC)c(OC)c2O)c1C,> 20
6,COC(=O)c1[nH]c(C(=O)OC)c(C)c2c3ccccc3nc1-2,> 25

# Tested on: Mycolicibacterium smegmatis
# Experiment: Antimicrobial activity was determined against Mycobacterium smegmatis ATCC 607
# Format: functional
# Summary of the method: as §2
row,Structure (SMILES),MIC [µg/mL]
1,COC1=C(N)C(=O)c2nc(-c3ccccn3)ccc2C1=O,1.56
2,NC1=CC(=O)c2ccc(-c3cc(C(=O)O)ccc3N)nc2C1=O,> 50
3,COC1=C(N)C(=O)c2ncccc2C1=O,50
4,COC(=O)c1nc(C(=O)OC)c(N)c(-c2ccc(OC)c(OC)c2O)c1C,> 50

# Other lines, results leading:
row,MIC [µg/mL],Structure (SMILES)
1,12.5,NC1=CC(=O)c2cccnc2C1=O
2,> 50,COC(=O)c1nc(C(C)=O)c2[nH]c3ccccc3c2c1C
3,> 50,COC(=O)c1[nH]c(C(=O)OC)c(C)c2c3ccccc3nc1-2

# Tested on: P388
# Experiment: Cytotoxic activity against P388 mouse leukemia cell culture (9PS(P388))
# Format: functional, cell-based
# Summary of the method: as §3
row,Structure (SMILES),IC50 [µg/mL]
1,COC1=C(N)C(=O)c2nc(-c3ccccn3)ccc2C1=O,0.034
2,NC1=CC(=O)c2cccnc2C1=O,0.19
3,NC1=CC(=O)c2ccc(-c3cc(C(=O)O)ccc3N)nc2C1=O,5
4,COC1=C(N)C(=O)c2ncccc2C1=O,0.22
5,COC(=O)c1nc(C(=O)OC)c(N)c(-c2ccc(OC)c(OC)c2O)c1C,> 10

# Tested on: Pseudomonas aeruginosa
# Experiment: Antimicrobial activity was determined against Pseudomonas aeruginosa ATCC 27853 cells
# Format: functional
# Summary of the method: as §2
row,Structure (SMILES),MIC [µg/mL]
1,COC1=C(N)C(=O)c2nc(-c3ccccn3)ccc2C1=O,> 100
2,NC1=CC(=O)c2ccc(-c3cc(C(=O)O)ccc3N)nc2C1=O,> 50
3,COC1=C(N)C(=O)c2ncccc2C1=O,> 100
4,COC(=O)c1nc(C(=O)OC)c(N)c(-c2ccc(OC)c(OC)c2O)c1C,> 50

# More lines, now with the values ahead:
row,MIC [µg/mL],Structure (SMILES)
1,> 100,NC1=CC(=O)c2cccnc2C1=O
2,> 50,COC(=O)c1nc(C(C)=O)c2[nH]c3ccccc3c2c1C
3,> 50,COC(=O)c1[nH]c(C(=O)OC)c(C)c2c3ccccc3nc1-2

# Tested on: Salmonella enterica subsp. enterica serovar Gallinarum
# Experiment: Antimicrobial activity was determined against Salmonella gallinarum ATCC 9184
# Format: functional
# Summary of the method: as §2
row,Structure (SMILES),MIC [µg/mL]
1,COC1=C(N)C(=O)c2nc(-c3ccccn3)ccc2C1=O,> 100
2,NC1=CC(=O)c2ccc(-c3cc(C(=O)O)ccc3N)nc2C1=O,> 50
3,COC1=C(N)C(=O)c2ncccc2C1=O,> 50
4,COC(=O)c1nc(C(=O)OC)c(N)c(-c2ccc(OC)c(OC)c2O)c1C,> 50

# Now from value to molecule:
row,MIC [µg/mL],Structure (SMILES)
1,50,NC1=CC(=O)c2cccnc2C1=O
2,> 50,COC(=O)c1nc(C(C)=O)c2[nH]c3ccccc3c2c1C
3,> 50,COC(=O)c1[nH]c(C(=O)OC)c(C)c2c3ccccc3nc1-2

# Tested on: Staphylococcus aureus
# Experiment: Antimicrobial activity was determined against Staphylococcus aureus ATCC 13709
# Format: functional
# Summary of the method: as §2
row,Structure (SMILES),MIC [µg/mL]
1,COC1=C(N)C(=O)c2nc(-c3ccccn3)ccc2C1=O,1.56
2,NC1=CC(=O)c2ccc(-c3cc(C(=O)O)ccc3N)nc2C1=O,> 50
3,COC1=C(N)C(=O)c2ncccc2C1=O,6.25
4,COC(=O)c1nc(C(=O)OC)c(N)c(-c2ccc(OC)c(OC)c2O)c1C,> 50

# The next lines start with the values.
row,MIC [µg/mL],Structure (SMILES)
1,12.5,NC1=CC(=O)c2cccnc2C1=O
2,> 50,COC(=O)c1nc(C(C)=O)c2[nH]c3ccccc3c2c1C
3,> 50,COC(=O)c1[nH]c(C(=O)OC)c(C)c2c3ccccc3nc1-2

# Tested on: Klebsiella pneumoniae
# Experiment: Antimicrobial activity was determined against Klebsiella pneumoniae ATCC 10031
# Format: functional
# Summary of the method: as §2
row,Structure (SMILES),MIC [µg/mL]
1,COC1=C(N)C(=O)c2nc(-c3ccccn3)ccc2C1=O,25
2,NC1=CC(=O)c2ccc(-c3cc(C(=O)O)ccc3N)nc2C1=O,> 50
3,COC1=C(N)C(=O)c2ncccc2C1=O,50
4,COC(=O)c1nc(C(=O)OC)c(N)c(-c2ccc(OC)c(OC)c2O)c1C,> 50

# Further lines, results first:
row,MIC [µg/mL],Structure (SMILES)
1,50,NC1=CC(=O)c2cccnc2C1=O
2,> 50,COC(=O)c1nc(C(C)=O)c2[nH]c3ccccc3c2c1C
3,> 50,COC(=O)c1[nH]c(C(=O)OC)c(C)c2c3ccccc3nc1-2
